Results as given in ChEMBL document CHEMBL1129345, “Synthesis and potent anti-HIV-1 activity of novel 6-benzyluracil analogues of 1-[(2-hydroxyethoxy)methyl]-6-(phenylthio)thymine” (1996).

Tests used:
Format in all cases: functional
MT4 [1] = experiment: Cytotoxic dose required to reduce the proliferation of normal uninfected MT-4 cells; conditions: Homo sapiens, read-out: CD50 (the source's name)
Summary of the method: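 Proliferation of uninfected MT-4 cells measured by MTT assay over a range of compound concentrations. A 30% inhibition of growth versus control cultures was counted as significant. CD50 is the concentration giving 50% reduction in proliferation, reported as the mean of three independent determinations.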

[2] = system: Human immunodeficiency virus 1; experiment: Effective dose of compound required to inhibit 50% of HIV-1 antigen production in MT-4 cultures.; conditions: read-out: ED50 (the source's name)
Summary of the method: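 MT-4 cells were infected with HIV-1 HTLV-IIIB (0.005 MOI) for 2 h and washed. They were then added 1:10 to uninfected MT-4 cells preincubated with compound for 2 h in RPMI 1640 with 10% heat-inactivated FCS. Cultures were kept with compound for 6 days, and supernatant HIV-1 antigen was measured by ELISA. ED50 (50% antigen reduction) is the mean of three independent determinations.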

MT4 [3] = experiment: Selectivity index is the ratio between CD50 and ED50
Summary of the method: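 Selectivity index computed as CD50 (MTT proliferation assay in uninfected MT-4 cells) divided by ED50 (HIV-1 antigen ELISA in HTLV-IIIB-infected MT-4 cultures, 6 days). Both values are means of three independent determinations.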

SMILES | CC50 (MT4 [1]) [µM] | EC50 [2] [µM] | SI (MT4 [3])
CCc1c(Cc2ccccc2)n([C@@H]2CC[C@@H](CO)O2)c(=O)[nH]c1=O | 1 | 0.5 | 2
CCc1c(Cc2ccccc2)n([C@H]2CC[C@@H](CO)O2)c(=O)[nH]c1=O | 52 | 37 | 1.4
CCSCn1c(Cc2ccccc2)c(CC)c(=O)[nH]c1=O | 37 | 0.04 | 925
CCOCn1c(Cc2cc(C)cc(C)c2)c(CC)c(=O)[nH]c1=O | 100 | 0.004 | 25000
CCSCn1c(Cc2cc(C)cc(C)c2)c(CC)c(=O)[nH]c1=O | 68 | 0.004 | 17000
CCc1c(Cc2ccccc2)n(C(C)OC)c(=O)[nH]c1=O (stereo not drawn) |  | > 100 | 
CCSCn1c(Cc2ccccc2)c(C(C)C)c(=O)[nH]c1=O | 37 | 0.006 | 6200
CSCn1c(Cc2ccccc2)c(C(C)C)c(=O)[nH]c1=O | 37 | 0.02 | 1850
CCOCn1c(Cc2ccccc2)c(CC)c(=O)[nH]c1=O |  | 0.041 | 
CCc1c(Cc2cc(C)cc(C)c2)n(CSC)c(=O)[nH]c1=O | 52 | 0.05 | 1040
CCOC(C)n1c(Cc2ccccc2)c(CC)c(=O)[nH]c1=O (stereo not drawn) |  | > 100 | 
CCc1c(Cc2ccccc2)n(C(C)OCCO)c(=O)[nH]c1=O (stereo not drawn) |  | > 100 | 
CCc1c(Cc2cc(C)cc(C)c2)n(C(C)OC)c(=O)[nH]c1=O (stereo not drawn) | 100 | 2 | 50
CCc1c(Cc2ccccc2)n(CSC)c(=O)[nH]c1=O | 32 | 0.002 | 16000
CCOC(CC)n1c(Cc2cc(C)cc(C)c2)c(CC)c(=O)[nH]c1=O (stereo not drawn) | 130 | 15 | 8.7
CCOCn1c(Cc2ccccc2)c(C(C)C)c(=O)[nH]c1=O [EMIVIRINE] | 141 | 0.005 | 28000
Cc1cn([C@H]2C[C@H](N=[N+]=[N-])[C@@H](CO)O2)c(=O)[nH]c1=O [ZIDOVUDINE] | 52 | 0.04 | 1300
